# Assay outcomes: PubChem, several laboratories
# TbHK1 inh: blocks Trypanosoma brucei hexokinase 1 activity; AID 1430; 220,000 tested, 0.11% active; recombinant TbHK1, G6PDH-coupled NADH A340; inhibition, % at 10 µM;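 active means inhibition of 50% or more in the single-dose primary screen; inactive means inhibition below 50%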
# PfGluPho inh: PfG6PD (Plasmodium falciparum) enzyme inhibition | PfGluPho enzyme, NADPH resazurin-diaphorase fluorescence | inhibition, % at 20 µM | 350,000 tested, 0.78% active;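 active means inhibition reaching at least a set limit at 20 µM in the primary screen, cut at about 59% in these data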;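 further: 0% = DMSO wells with substrate and 100% = DMSO wells lacking glucose-6-phosphate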
# G6PDH counter: counter-screen for G6PDH assay hits: L. mesenteroides G6PDH inhibition; 200,000 tested, 0.12% active; Purified L. mesenteroides G6PDH, diaphorase/resazurin coupled fluorescence, 45 min; inhibition, % at 5 µM; in the data active means inhibition above about 50%
# Diaphorase inh: counter-screen for diaphorase-based assays: diaphorase inhibitors and chemical oxidizers | AID 1217 | 190,000 tested, 0.69% active | diaphorase resazurin-to-resorufin fluorescence, NADH, 16 min; bacterial (C. kluyveri) enzyme, not human | inhibition, % at 20 µM;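 active means primary screen inhibition at 20 µM above a set limit, cut at about 50% in these data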;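 further: plate controls were DMSO with full reaction for no effect and wells lacking NADH for full effect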
#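 System: Bacterial diaphorase enzyme (C. kluyveri) | Incubation: 16-min room-temperature incubation before reading | Benchmarks: No-NADH positive control and DMSO neutral control | Measured by: Resorufin fluorescence 544/590 nm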
# HKDC1 inh: inhibitors of human hexokinase HKDC1; recombinant HKDC1, G6PDH/diaphorase resazurin coupled fluorescence; Q2TB90; 340,000 tested, 0.16% active; inhibition, % at 20 µM;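 active means inhibition above about 35% when tested at 20 µM, limit read from the data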;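 further: plate controls were DMSO wells with enzyme for no effect and DMSO wells lacking enzyme for full effect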
# Target sequence (Q2TB90 whole entry, looked up): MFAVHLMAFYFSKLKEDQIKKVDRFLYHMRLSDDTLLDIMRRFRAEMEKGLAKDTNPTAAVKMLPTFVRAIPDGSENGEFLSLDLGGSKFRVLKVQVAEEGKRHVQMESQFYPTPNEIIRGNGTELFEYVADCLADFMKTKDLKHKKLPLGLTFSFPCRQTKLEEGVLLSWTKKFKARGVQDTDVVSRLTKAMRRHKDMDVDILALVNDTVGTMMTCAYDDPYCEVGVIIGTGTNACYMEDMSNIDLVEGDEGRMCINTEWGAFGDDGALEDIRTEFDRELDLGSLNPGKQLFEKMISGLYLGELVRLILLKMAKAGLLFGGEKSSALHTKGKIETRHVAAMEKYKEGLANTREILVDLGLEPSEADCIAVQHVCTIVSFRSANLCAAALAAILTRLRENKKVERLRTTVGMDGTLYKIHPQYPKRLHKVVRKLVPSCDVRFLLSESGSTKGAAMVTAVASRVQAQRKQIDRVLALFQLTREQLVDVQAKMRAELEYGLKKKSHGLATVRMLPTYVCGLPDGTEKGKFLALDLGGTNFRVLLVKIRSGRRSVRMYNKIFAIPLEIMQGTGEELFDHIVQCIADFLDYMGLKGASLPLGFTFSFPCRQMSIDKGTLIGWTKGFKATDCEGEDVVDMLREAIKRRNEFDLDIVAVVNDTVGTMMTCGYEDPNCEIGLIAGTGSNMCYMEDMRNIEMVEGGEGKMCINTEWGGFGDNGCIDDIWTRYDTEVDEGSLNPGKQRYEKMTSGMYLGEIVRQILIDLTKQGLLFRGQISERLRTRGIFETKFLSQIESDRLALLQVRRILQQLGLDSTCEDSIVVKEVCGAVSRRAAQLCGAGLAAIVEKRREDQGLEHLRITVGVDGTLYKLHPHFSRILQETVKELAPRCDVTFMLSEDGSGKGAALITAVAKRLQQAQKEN
#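 Assay system: recombinant HKDC1 hexokinase; detection: coupled resazurin fluorescence, excitation 525 nm, emission 613 nm; benchmarks: DMSO-plus-enzyme-mix negative control, buffer-substituted positive control; compound dosing: single 20 µM dose; schedule: 90 min at room temperature in dark; also added: glucose plus 1 mM ATP as hexokinase substrates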
# Starred values were filed as active, the others as inactive; . = not tested or not shown. Most compounds without a hit are left out; they make up all but 1.2% or so of the library.
SMILES,TbHK1 inh,PfGluPho inh,G6PDH counter,Diaphorase inh,HKDC1 inh
C(=Nc1cccc2c(N=Cc3ccco3)cccc12)c1ccco1,-9.4,19.6,10.9,81.3*,-7.0
Cn1cnc([N+](=O)[O-])c1Sc1nc(N)nc2c1ncn2C1OC(CO)C(O)C1O (stereo not drawn),.,16.5,.,.,-4.6
Cc1ccc2c(c1)N/C(=C(\C=C(/Cl)[N+](=O)[O-])[N+](=O)[O-])N2,-7.8,.,25.7,74.9*,.
O=C(O)COc1ccccc1/C=N/NC(=O)CSc1nnc(SCc2ccccc2)s1,-5.5,-24.0,.,.,-0.9
COc1cccc(C(=O)N2CCCN(C)CC2)c1OC,.,-14.1,.,.,-3.6
Cc1ncc(C[n+]2ccc(C)c(C)c2)c(N)n1,.,-1.3,.,.,-1.4
COc1ccc(Sc2ccccc2CN(C)C)cc1OC,-1.8,7.8,10.4,9.8,0.1
COc1ccc(NS(=O)(=O)c2cc(NC(=O)C3CC3)ccc2N2CCCCC2)cc1,-4.7,8.8,1.8,18.1,-3.7
NS(=O)(=O)c1ccc(Sc2ccc3c(c2)CCC3)nc1,.,15.3,.,.,0.4
O=C1C[C@@H]2c3c(cccc3CN1Cc1ccccc1F)C[C@@H](O)[C@H]2O,.,-4.1,.,.,-4.4
CCn1cnc2cc(NCc3ccc(OC)cc3)ccc21,0.8,10.7,0.1,15.0,-2.6
COCCNC(=S)Nc1ccc2nsnc2c1,4.3,20.4,34.8,53.2*,13.4
COc1ccccc1C1Nc2cccc3cccc(c23)N1,-31.1,37.6,14.5,56.6*,11.9
C[C@@H]1CCCCO[C@@H](CN(C)C(=O)Nc2ccccc2)[C@@H](C)CN([C@H](C)CO)C(=O)c2cc(N(C)C)ccc2O1,.,24.6,.,.,.
COc1ccc2c(c1)-c1nc(N)sc1CC2,-1.8,33.4,43.0,60.5*,28.4
c1csc(C2Nc3cccc4cccc(c34)N2)c1,-21.3,47.8,17.1,61.5*,12.8
COc1ccc(NC(=O)CCC(=O)c2cccs2)cc1S(=O)(=O)Nc1ccc(Cl)cc1,-0.7,4.8,-13.5,50.0*,-1.4
CCCCN1CC(=O)N2[C@H]3c4ccc(OC)cc4OC[C@@H]3[C@H](c3ccccc3)[C@]2(C)C1=O,.,5.1,.,.,-1.7
O=C(CCCl)Nc1nc2c(s1)CCc1ccccc1-2,.,53.2,.,.,9.7
C[C@@H]1CN([C@@H](C)CO)C(=O)CCCn2nncc2CO[C@H]1CN(C)S(=O)(=O)c1cccc(C#N)c1,.,-4.5,.,.,.
CCOC(=O)c1ccc(CC(=O)c2ccc(O)c(O)c2O)o1,-17.9,21.8,42.1,76.1*,-12.4
CCC(C)[C@H](NS(=O)(=O)c1ccc(C)cc1)C(=O)N1CCC(C(=O)N2CCC(C(=O)OC)CC2)CC1 (stereo partly drawn),.,0.6,.,.,-2.9
Nc1ccc(N)c(C(=O)O)c1,.,70.9*,.,.,36.0*
S=C(Nc1ccc2nsnc2c1)NC1CCCCC1,24.4,36.6,55.5*,41.4,14.8
Cc1oc(-c2ccc(F)cc2)cc1-c1nn2c(-c3ccoc3C)nnc2s1,.,13.1,7.0,57.5*,3.4
SMILES,TbHK1 inh,PfGluPho inh,G6PDH counter,Diaphorase inh,HKDC1 inh
CN(C)c1ccc(CC2C(=O)Nc3ccccc32)cc1 (stereo not drawn),-6.5,82.9*,.,.,4.7
CCOc1ccc(C(=O)NC(=S)Nc2ccc(N3CCCCC3)cc2)cc1[N+](=O)[O-],8.6,64.5*,-8.5,19.7,-6.6
O=c1c2ccccc2nc(-c2ccc(F)cc2)n1NCc1ccccc1O,6.7,12.5,4.7,18.7,-7.5
Cc1csc(NS(=O)(=O)c2cccc([N+](=O)[O-])c2)n1,5.8,-2.8,10.5,67.3*,-6.5
Cc1ccc(S(=O)(=O)NCC(=O)N2CCOCCOCCOCC2)cc1,.,-15.9,.,.,-0.3
CCOC(=O)c1nnn2c1nc(N1CCCCC1)c1ccccc12,-29.2,12.3,.,.,-1.1
NC(=S)n1[nH]c(-c2ccc([N+](=O)[O-])cc2)c(N=Nc2cccc(Cl)c2)c1=O,-5.7,-44.1,1.8,50.8*,-7.3
CCCSC1=N/C(=C\C=C\c2ccco2)C(=O)S1,15.9,24.8,7.5,51.4*,4.5
Cc1c(CN(C)C(=O)C2CCC(=O)N(Cc3ccccc3F)C2)[nH]c2ccccc12 (stereo not drawn),.,-10.8,.,.,.
O=S(=O)(c1ccc2ccccc2c1)N1CCC(c2nc(-c3ccncc3)no2)CC1,-6.3,0.4,-0.6,57.1*,-10.3
S=c1nccc(-c2cccs2)[nH]1,-17.2,43.5,-3.5,53.5*,1.7
